Test results: paper PMC3024510 (Cancer Immunology, Immunotherapy : CII, 2010)

Key:
T2 cells = assay type: cell-based, human; settings: 4 h 51Cr release; singlets
Method in brief: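 Effector: a clone from RCC-patient PBLs given repeated peptide-loaded autologous DC and PBL stimulations, limiting-dilution cloned, and kept on 120 U/ml IL-2. […] Supernatant 51Cr was gamma-counted.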

cancer cells = test: cold target inhibition assay; assay type: cell-based; settings: unlabeled peptide-loaded T2 cells, inhibitor:target ratio 20:1; singlets
Method in brief: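 51Cr-labeled (1 h) cancer cell line targets, including an HLA-A2− breast cancer line, were co-cultured 4 h with the peptide-specific CTL clone. The clone came from RCC-patient PBLs and was maintained on 120 U/ml IL-2. Unlabeled peptide-loaded T2 cells were added at 20-fold excess over targets. Supernatant 51Cr was gamma-counted.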

HLA-A2 = test: HLA stabilization assay for peptide binding to HLA class I molecules; set-up: species or system human; settings: mean value from two experiments; normalized to HIV (40 μM peptide)
[1] = system: PBLs from cancer patients; test: IFN-γ ELISPOT assay, cancer patients; assay type: cell-based, human; settings: all cancer patients tested (BC, MM, RCC)
Method in brief: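 Cells were monocyte-depleted, cryopreserved leukapheresis PBLs from end-stage breast cancer, MM and RCC patients. They were stimulated once with 20 µM peptide, given 40 U/ml IL-2 next day, and tested after 7–8 days. The overnight IFN-γ ELISPOT used 3 × 10^5 cells/well in duplicate ± 5 µM peptide, with 10^4 T2 cells per well. Responders: background-subtracted mean spots ±½ SD >25 per 10^5 cells.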

In the case of ILIDWLVQV [CB204], the “lysis of peptide-loaded T2 cells by CB204-specific CTL clone” value (T2 cells) is reported as “able to lyse T2 cells loaded with CB204”, the “inhibition of cancer cell lysis by cold T2 target cells presenting the peptide” value (cancer cells) is reported as “inhibited lysis of cancer cells” and the “HLA-A2 stabilization relative to HIV” value (HLA-A2) is reported as “stabilizes HLA-A2 to a higher degree than HIV”. For the same sequence, the “cancer patients with spontaneous T-cell responses” value [1] was 73%.

In the case of “ILKEPVHGV [HIV-1 pol476–484, reference compound]”, the “lysis of peptide-loaded T2 cells by CB204-specific CTL clone” value (T2 cells) is reported as “not T2 cells loaded with an irrelevant HIV peptide”.
